In ChEMBL document CHEMBL1142516, “Design, synthesis, and structure-affinity relationships of novel series of sialosides as CD22-specific inhibitors” (J Med Chem, 2008) one finds IC50 data, which are given here for seven compounds.

The target of one test is T1, B-cell receptor CD22 (Homo sapiens, UniProt P20273).
T1 sequence (P20273 whole entry): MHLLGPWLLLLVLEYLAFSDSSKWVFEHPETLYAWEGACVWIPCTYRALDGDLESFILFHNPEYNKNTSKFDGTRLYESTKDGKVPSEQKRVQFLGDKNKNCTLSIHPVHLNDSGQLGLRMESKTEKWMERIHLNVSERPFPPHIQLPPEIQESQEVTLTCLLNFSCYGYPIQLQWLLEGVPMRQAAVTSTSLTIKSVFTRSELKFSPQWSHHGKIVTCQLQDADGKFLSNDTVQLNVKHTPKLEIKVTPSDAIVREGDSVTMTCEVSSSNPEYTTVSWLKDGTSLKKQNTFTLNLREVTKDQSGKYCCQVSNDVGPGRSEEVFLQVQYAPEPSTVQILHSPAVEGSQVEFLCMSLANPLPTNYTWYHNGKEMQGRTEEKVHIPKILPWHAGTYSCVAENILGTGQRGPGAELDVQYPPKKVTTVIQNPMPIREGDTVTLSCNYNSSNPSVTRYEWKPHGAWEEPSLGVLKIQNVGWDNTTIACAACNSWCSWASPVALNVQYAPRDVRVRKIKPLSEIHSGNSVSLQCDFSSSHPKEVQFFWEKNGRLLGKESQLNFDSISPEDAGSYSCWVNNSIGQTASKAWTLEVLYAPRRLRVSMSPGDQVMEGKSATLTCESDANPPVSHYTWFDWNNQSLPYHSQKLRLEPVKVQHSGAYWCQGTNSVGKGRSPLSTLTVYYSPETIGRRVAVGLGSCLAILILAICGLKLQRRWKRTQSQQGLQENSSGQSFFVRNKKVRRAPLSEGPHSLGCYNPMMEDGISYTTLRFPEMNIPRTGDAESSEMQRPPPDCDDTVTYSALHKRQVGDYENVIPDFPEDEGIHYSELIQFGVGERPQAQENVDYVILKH
As to the kind of experiment: Binding affinity to biotinylated human CD22-human IgG1 chimeric protein expressed in mouse J558LST6 cells by flow cytometry. The class given is cell-based. The essentials: (§1)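 IC50 from inhibition of CD22-Fc binding to alpha2,6-sialic acid on ST6GalI-transfected J558L mouse myeloma cells (J558LST6), incubated with CD22-Fc plus varied sialoside concentrations. Detection with Alexa Fluor 647-streptavidin, 30 min on ice, then flow cytometry. % binding = (A−B)/(C−B)×100 using MFI: A, sialoside sample; B, parent J558L; C, untreated J558LST6. IC50 taken as 50% binding inhibition; means of ≥3 independent determinations.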

The nature of test [1]: Binding affinity to biotinylated mouse CD22-human IgG1 chimeric protein expressed in mouse J558LST6 cells by flow cytometry. The class given is cell-based. The essentials:
as §1

As to `COc1ccc(O[C@@H]2O[C@H](CO[C@]3(C(=O)O)C[C@H](O)[C@@H](NC(=O)CO)[C@H]([C@H](O)[C@H](O)CNC(=O)c4cc(Cl)ccc4O)O3)[C@H](O)[C@H](O)[C@H]2O)cc1`, the IC50 on B-cell receptor CD22 worked out at 116 µM; in test [1], 161 µM.

With `C[Si](C)(C)CCO[C@@H]1O[C@H](CO[C@]2(C(=O)O)C[C@H](O)[C@@H](NC(=O)CO)[C@H]([C@H](O)[C@H](O)CO)O2)[C@H](O)[C@H](O)[C@H]1O`, the IC50 on B-cell receptor CD22 stood at 550 µM; in test [1], 833 µM.

In the case of `COc1ccc(O[C@@H]2O[C@H](CO[C@]3(C(=O)O)C[C@H](O)[C@@H](NC(=O)CO)[C@H]([C@H](O)[C@H](O)CNC(=O)c4ccccc4)O3)[C@H](O)[C@H](O)[C@H]2O)cc1`, the IC50 at B-cell receptor CD22 came out at 125 µM; in test [1] it was 115 µM.

Take `COc1ccc(O[C@@H]2O[C@H](CO[C@]3(C(=O)O)C[C@H](O)[C@@H](NC(=O)CO)[C@H]([C@H](O)[C@H](O)CO)O3)[C@H](O)[C@H](O)[C@H]2O)cc1`: the IC50 came out at 148 µM at B-cell receptor CD22 and 497 µM in test [1].

With `COc1ccc(O[C@@H]2O[C@H](CO[C@]3(C(=O)O)C[C@H](O)[C@@H](NC(=O)CO)[C@H]([C@H](O)[C@H](O)CNC(=O)c4cccnc4)O3)[C@H](O)[C@H](O)[C@H]2O)cc1`, the IC50 at B-cell receptor CD22 turned out to be 132 µM; in test [1] it was 32.2 µM.

In the case of `COc1ccc(O[C@@H]2O[C@H](CO[C@]3(C(=O)O)C[C@H](O)[C@@H](NC(=O)CO)[C@H]([C@H](O)[C@H](O)CNC(=O)c4ccccc4O)O3)[C@H](O)[C@H](O)[C@H]2O)cc1`, the IC50 at B-cell receptor CD22 worked out at 193 µM; in test [1], 138 µM.

As for `COc1ccc(O[C@@H]2O[C@H](CO[C@]3(C(=O)O)C[C@H](O)[C@@H](NC(=O)CO)[C@H]([C@H](O)[C@H](O)CN)O3)[C@H](O)[C@H](O)[C@H]2O)cc1`, the IC50 at B-cell receptor CD22 was 85 µM; in test [1] it was 93.1 µM.
